Screens as filed in PubChem BioAssay.
Sampled rows, rich in hits. Any-hit rate of the full collection: about 3.5%.
hK5 inh: inhibitors of human kallikrein 5; Q9Y337; inhibition, % at 5 µM; recombinant hK5, fluorogenic AMC substrate cleavage; AID 873; actives 0.59% (n = 210,000);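 active means inhibition of 40% or more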
FXIIa inh: inhibitors of human coagulation factor XIIa; purified FXIIa, Boc-QGR-AMC fluorogenic substrate, 2 h; inhibition, % at 5 µM; AID 800; P00748; actives 0.3% (n = 220,000); in the data active means inhibition above about 40%
Target sequence (P00748 20-372 limits assumed): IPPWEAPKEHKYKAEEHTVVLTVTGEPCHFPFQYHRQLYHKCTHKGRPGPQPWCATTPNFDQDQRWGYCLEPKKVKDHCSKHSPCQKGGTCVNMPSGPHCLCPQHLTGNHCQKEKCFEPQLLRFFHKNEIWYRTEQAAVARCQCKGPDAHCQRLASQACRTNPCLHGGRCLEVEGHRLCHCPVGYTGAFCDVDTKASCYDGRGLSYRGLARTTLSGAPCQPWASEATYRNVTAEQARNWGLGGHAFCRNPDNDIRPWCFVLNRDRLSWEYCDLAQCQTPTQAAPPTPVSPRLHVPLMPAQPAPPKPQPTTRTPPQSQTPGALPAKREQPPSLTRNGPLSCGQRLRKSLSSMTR
Target sequence (P00748 373-615 limits assumed): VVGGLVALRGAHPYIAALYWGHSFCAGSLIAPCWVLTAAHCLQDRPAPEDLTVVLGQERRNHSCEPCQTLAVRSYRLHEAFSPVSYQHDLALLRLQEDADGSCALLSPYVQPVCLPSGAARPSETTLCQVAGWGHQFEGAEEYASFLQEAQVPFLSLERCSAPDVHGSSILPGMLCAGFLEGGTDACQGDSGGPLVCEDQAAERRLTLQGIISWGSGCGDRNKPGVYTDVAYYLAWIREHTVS
thrombin 1536: inhibitors of human thrombin; P00734; inhibition, % at 5 µM; AID 1046; actives 0.26% (n = 220,000); alpha-thrombin, Boc-VPR-AMC fluorogenic substrate cleavage;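 active means inhibition at or above 40%; inactive means inhibition below 40%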
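System – human alpha-thrombin · Medium – pH 7.5 Tris (50 mM) with NaCl 150 mM, Tween 20 0.05% · Compound – single-point dosing at 5 µM, 0.2% DMSO · Incubation – enzyme reaction carried out at room temperature · Technique – fluorescence of released AMC, ex 355 nm, em 460 nm · Read-out basis – % inhibition of thrombin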
AHR act: activates the human aryl hydrocarbon receptor | P35869 | AHR-responsive luciferase reporter cells, luminescence | activation, % at 5 µM | actives 2.5% (n = 320,000); in the data active means activation above about 47%
FXIa inh: blocks human coagulation factor XIa protease activity; purified FXIa, Boc-Glu-Ala-Arg-AMC fluorogenic substrate; inhibition, % at 5 µM; actives 0.14% (n = 220,000); AID 798;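 active means inhibition of at least 40%; inactive means inhibition below 40%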;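 further: fluorescence of freed AMC excited at 355 nm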
STAT3 act-1: increases IL-6 driven STAT3 reporter signal | U3A cells, IL-6 STAT3-luciferase reporter, luminescence; 100% = signal with IL-6 EC80 alone | activation (% of control), % at 5.6 µM | actives 0.91% (n = 190,000);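 active means activation above the screen-wide mean of compound activation plus 3 SD, cut at about 130% in these data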
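Detection: reporter luminescence signal / Assay system: STAT1-lacking human U3A cells, STAT3 luciferase reporter / Incubation: compound pre-incubation 1 h before IL-6, then 6 h stimulation at 37 °C / Control set: IL-6-only high control / Read-out: % activation relative to IL-6 control / Probe or stimulus: Interleukin-6, 33 ng/mL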
STAT3 act-2: confirmation of STAT3 signaling activators; shares compounds with STAT3 act-1; U3A STAT3-luciferase reporter, IL-6 potentiation, luminescence; U3A cells lack STAT1; 100 means same as IL-6 alone; actives 64% (n = 1,200); potentiation (% of control), % at 5.7 µM; AID 1267;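 active means percent activation of the STAT3 luciferase reporter above a set limit taken from the earlier primary screen, cut at about 130% in these data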
NFkB act 2: counter-screen for STAT3 activators: NF-kappaB activation; shares compounds with STAT3 act-1; activation (% of control), % at 5.7 µM; actives 11% (n = 1,200); human cells, NF-kappaB reporter activation; in the data active means activation above about 120%;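 further: reporter induced by TNF-alpha stimulation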
STAT1 act STAT3c: activates STAT1, counter-screen to STAT3 activators. shares compounds with STAT3 act-1. NIH 3T3 STAT1-luciferase reporter, IFN-gamma, luminescence. activation (% of control), % at 5.7 µM. actives 13% (n = 1,200). AID 1318;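 active means activation above the solvent-only control well mean plus 3 SD, set per screening run, cut at about 120% in these data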
Hits are given with their value; – = inactive; · = no result given.

SMILES	hK5 inh	FXIIa inh	thrombin 1536	AHR act	FXIa inh	STAT3 act-1	STAT3 act-2	NFkB act 2	STAT1 act STAT3c
Cc1ccc(C(=O)/C=C/c2ccc(-c3ccccc3[N+](=O)[O-])o2)cc1	–	–	–	–	–	–	·	·	·
O=C(CN1CCCCC1)c1c[nH]c2ccccc12	·	·	·	–	·	·	·	·	·
CCOc1cc(/C=C(/C#N)c2nc3ccccc3[nH]2)ccc1OCc1ccc(C(=O)O)o1	–	–	–	–	–	–	·	·	·
CC1=CC(=C2C(=O)c3ccccc3C2=O)C=C(C)O1	–	–	–	–	–	–	·	·	·
Cc1ccc(NC(=O)C2=C(O)CCn3c2nc2ccccc23)cc1	–	–	–	57	–	149	–	–	–
Cc1ccc(C(=O)N2CCN(S(=O)(=O)c3ccc(C)cc3)CC2)cc1	–	–	–	–	–	146	–	–	–
COc1ccccc1-c1nnc(SCC(=O)N2CCOCC2)o1	–	–	–	–	–	151	159	–	–
CN(C)S(=O)(=O)c1cccc(NC(=O)c2ccccc2OCc2ccc(F)cc2)c1	·	·	·	–	·	·	·	·	·
O=C(COc1ccc(Cl)cc1)NCc1cn2cc(Cl)ccc2n1	–	–	–	–	–	–	·	·	·
Cc1ccc(/C=N/Nc2nncc(-c3ccccc3)n2)o1	–	–	–	–	–	–	·	·	·
COc1ccc(-c2csc(NC(=O)CSc3nc(SC)ns3)n2)cc1	–	–	–	58	–	137	140	–	–
O=C(/C(=C(\[O-])c1ccccc1)[n+]1ccc2ccccc2c1)c1ccccc1	–	–	–	–	–	138	151	–	–
Cc1nc(COC(=O)c2cc(O)c3ccccc3c2O)cs1	–	–	–	·	–	140	–	–	–
COCc1c(CCl)cnc(C)c1O	–	–	–	–	–	–	·	·	·
COc1ccc(CCNC(=O)c2ccc3ccccc3n2)cc1	·	·	·	–	·	·	·	·	·
Cc1ccsc1/C=C/c1ccc2cccc(O)c2n1	–	–	–	94	–	154	176	–	–
COc1ccccc1NC(=O)Nc1ccccc1SC	–	–	–	–	–	–	·	·	·
O=C(C[C@@H]1C/C=C\CC[C@H](Cc2ccc(F)cc2)C(=O)OC[C@@H]2CCCN2C1=O)N[C@H](CO)Cc1ccccc1	·	·	·	–	·	·	·	·	·
COC(=O)C1=C(C)NC2=C(C(=O)CCC2)C1c1coc2ccccc2c1=O (stereo unspecified)	–	–	–	–	–	139	147	–	–
C(=N\c1ncnc2sccc12)/NOCc1ccccc1	–	–	–	–	–	–	·	·	·
Cc1ccc2nc(NC(=O)C3CCCN3C(=O)OC(C)(C)C)sc2c1 (stereo unspecified)	–	–	–	–	–	–	·	·	·
COc1ccc(OC)c(NC(=O)c2[nH]c(C)c(C(C)=O)c2C)c1	–	–	–	75	–	151	152	–	–
O=C(COC(=O)/C=C/c1ccccc1[N+](=O)[O-])NCC(F)(F)F	–	–	–	–	–	150	163	–	–
O=C1C(Cl)=C(N2CCN(c3ccccc3[N+](=O)[O-])CC2)C(=O)c2ccccc21	–	–	–	71	–	145	135	–	–
Cc1nnc(SCC(=O)Nc2cc(C(C)(C)C)nn2-c2ccccc2)s1	–	–	–	–	–	–	·	·	·
SMILES	hK5 inh	FXIIa inh	thrombin 1536	AHR act	FXIa inh	STAT3 act-1	STAT3 act-2	NFkB act 2	STAT1 act STAT3c
CC(C)C[C@@H](CNC(=O)OC(C)(C)C)NC(=O)c1nc[nH]c1C(=O)N[C@@H](CC(C)C)C(=O)CNC[C@H](CC(C)C)NC(=O)c1nc[nH]c1C(=O)N[C@@H](Cc1c[nH]c2ccccc12)C(=O)OC(C)(C)C	·	·	·	–	·	·	·	·	·
COc1ccc(S(=O)(=O)Cc2ccc(C(=O)N3CCN(c4ccccn4)CC3)o2)cc1	–	–	–	–	–	–	·	·	·
Cc1nc([N+](=O)[O-])c(Br)n1Cc1ccc(Cl)c(Cl)c1	–	–	–	·	–	139	–	–	–
COc1ccc(/C=C/C(=O)OCC(=O)Nc2cc(C(F)(F)F)ccc2Cl)cc1	–	–	–	–	–	–	·	·	·
O=C(O)c1ccccc1-c1cc2ccccc2[nH]1	·	·	·	–	·	·	·	·	·
CCc1ccc(NC(=O)C(=O)c2ccccc2NC(C)=O)cc1	·	·	·	–	·	·	·	·	·
CCC(C)c1ccc(NC(=S)N2CCN(C(=O)C3CCCO3)CC2)cc1 (stereo unspecified)	·	·	·	–	·	·	·	·	·
CCCc1nnc(SCC(=O)O)n1CC	–	–	–	–	–	·	·	·	·
CSc1ccc(/C=N/NC(=O)CNc2ccc3ccccc3c2)cc1	–	–	–	68	–	146	140	–	–
COc1ccc2ncn(-c3ccccc3)c2c1	–	–	–	–	–	136	–	–	–
Cc1ccc(N)c2c1OCCC2=O	–	–	–	–	–	137	137	–	–
CCCCN(C(=O)c1cc(CC)c(C)s1)c1c(N)n(CCC)c(=O)[nH]c1=O	·	·	·	–	·	·	·	·	·
CN(CCc1ccccn1)Cc1ccc(Cl)cc1	–	–	–	–	–	–	·	·	·
Cc1ccc(C)c(/C(O)=C2/C(=O)C(=O)N(CCN3CCOCC3)C2c2ccc(C)o2)c1 (stereo unspecified)	–	–	–	–	–	136	–	–	–
O=C(N/N=C/c1ccc(OCC(=O)N2CCCCC2)cc1)c1ccccc1	–	–	–	–	–	–	·	·	·
Cc1ccccc1C(=O)NC(NC(=S)Nc1ccc(S(N)(=O)=O)cc1)C(Cl)(Cl)Cl (stereo unspecified)	–	–	–	–	–	–	·	·	·
CC(=O)C1=C(C)NC(C)=C(C(C)=O)C1c1ccccc1	–	–	–	–	–	–	·	·	·
O=c1c2ccc([N+](=O)[O-])c3cccc(c32)c2nc3ccccc3n12	–	–	–	50	–	148	150	–	–
COc1ccccc1-c1nnc(Nc2nc3c(OC)cccc3s2)o1	–	–	–	111	–	142	–	137	141
O=C(CN1CCN(Cc2ccccc2)CC1)c1c[nH]c2ccccc12	–	–	–	–	–	138	–	–	–
Cc1ccc2[nH]c(C)c(/C=N/Nc3nc4ccccc4s3)c2c1	–	–	–	65	–	139	134	–	–
CCN(C(=O)COC(=O)/C=C/c1ccccc1[N+](=O)[O-])C1CCS(=O)(=O)C1 (stereo unspecified)	–	–	–	–	–	149	141	–	–
COc1ccc(/C=C(/NC(=O)c2ccco2)C(=O)N2CCCCC2)cc1	·	·	·	–	·	·	·	·	·
CC(=O)c1cnc2c(-c3cccc(Br)c3)cnn2c1C	–	–	–	–	–	–	·	·	·
CN1C(=O)/C(=N\OC(=O)c2cccc3ccccc23)c2ccccc21	–	–	–	–	–	141	–	–	–
Nc1ccc(C2=Nc3cccc4cccc(c34)N2)cc1	–	–	–	·	–	158	163	–	–
